Assay outcomes from PubChem BioAssay.
This is a sample that favours compounds with a hit; in the whole collection about 3.1% have one here.
CHO parental Ca – counter-screen: ATP calcium response change in parental CHO cells | AID 463079 | parental CHO-K1, ATP-induced calcium, Fluo-8 fluorescence | inhibition, % at 5.6 µM | hit rate 0.63% among 330,000;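 active = inhibition above that plate's mean sample inhibition plus 3 SD, cut at about 26% in these data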;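 also: 0% = ATP-challenged DMSO wells and 100% = DMSO wells without ATP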
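Material: Parental CHO cells | Reagent: ATP | Compound dosing: Single nominal dose of 5.6 µM per compound | Detection: Intracellular calcium via Fluo-8 no-wash fluorescent dye | Read-out: % inhibition of ATP-induced calcium mobilization | Benchmarks: Low control ATP plus DMSO, high control DMSO only | Replicates: Singlicate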
OX1R antag-1 – blocks the human orexin 1 receptor; O43613; hit rate 1.8% among 330,000; OX1R-expressing cells, FRET antagonist read-out; inhibition, % at 6.6 µM; in the data active = inhibition mostly above about 38%, no sharp cut-off; inactive = mostly below about 40%;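 also: 0% = agonist challenge alone and 100% = reference antagonist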
Target sequence (O43613 whole entry, looked up): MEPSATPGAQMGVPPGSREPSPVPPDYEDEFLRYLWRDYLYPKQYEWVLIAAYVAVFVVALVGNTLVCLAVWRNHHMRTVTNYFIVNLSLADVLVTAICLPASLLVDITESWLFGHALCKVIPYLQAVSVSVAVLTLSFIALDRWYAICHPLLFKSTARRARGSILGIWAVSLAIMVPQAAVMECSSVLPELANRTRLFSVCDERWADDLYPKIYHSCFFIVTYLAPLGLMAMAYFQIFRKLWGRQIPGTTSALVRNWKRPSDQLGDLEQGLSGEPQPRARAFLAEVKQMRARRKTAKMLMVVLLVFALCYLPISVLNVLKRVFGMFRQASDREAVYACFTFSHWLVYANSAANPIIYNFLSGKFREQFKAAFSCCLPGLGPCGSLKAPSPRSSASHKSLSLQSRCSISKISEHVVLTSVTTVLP
GPR7 antagonist – blocks human GPR7 receptor signaling; P48145; GPR7-expressing cells, fluorescence antagonist assay; inhibition, % at 4.4 µM; hit rate 1.1% among 290,000; AID 1861; in the data active = inhibition above about 16%, passing the limit was not always enough;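 also: cells stimulated with the agonist NPW; 0% = agonist with vehicle and 100% = vehicle without agonist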
GalR3 antagonist – antagonists of human GalR3 | HEK293 GalR3-CNG cAMP membrane potential fluorescence; galR3 body fused to GalR1 C-terminus | hit rate 0.44% among 360,000 | inhibition, % at 3 µM;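 active = inhibition above the screen-wide average plus 3 SD, cut at about 13% in these data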;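 also: forskolin and galanin both at EC90 stimulate the cells; cAMP rise reported by CNG channel membrane potential dye signal; 0% = forskolin plus galanin with DMSO and 100% = forskolin alone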
OX1R antag-2 – blocks the human orexin 1 receptor. O43613. CHO/OX1R cells, Fluo-8 calcium fluorescence, orexin A. inhibition, % at 5 µM. hit rate 0.43% among 330,000. AID 434989;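 active = inhibition above its plate's threshold, mean inhibition of all tested compounds on the plate plus 3 SD, cut at about 37% in these data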;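 also: 0% = orexin A challenge wells and 100% = SB-334867-A antagonist wells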
OX1R HTRF confirm – confirmation of human orexin 1 receptor antagonists, HTRF format; shares compounds with OX1R antag-1; OX1R-expressing cells, HTRF antagonist assay; inhibition, % at 6.6 µM; hit rate 49% among 1,800; in the data active = inhibition above about 55%;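 also: CHO cells expressing OX1R stimulated with orexin A at about EC80; 0% = agonist challenge alone and 100% = reference antagonist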
CHO-K1 HTRF cnt – counter-screen: parental CHO-K1 HTRF response | shares compounds with OX1R antag-1 | parental CHO-K1 cells, HTRF counterscreen | inhibition, % at 6.6 µM | hit rate 48% among 1,800 | AID 493232; in the data active = inhibition above about 17%;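 also: 0% = agonist challenge with vehicle and 100% = vehicle alone without agonist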
An asterisk follows results filed as active; . = no result shown; + = active, no number.

SMILES	CHO parental Ca	OX1R antag-1	GPR7 antagonist	GalR3 antagonist	OX1R antag-2	OX1R HTRF confirm	CHO-K1 HTRF cnt
O=C1C=C(Nc2ccc(O)cc2)C(=O)c2ccccc21	-9	79*	2	-5	-14	32	25*
O=C(Nc1cccnc1)c1ccc([N+](=O)[O-])o1	-3	79*	26	-3	-1	58*	88*
CCOC(=O)N1CCN(C2=C(NS(=O)(=O)c3ccc(C)cc3)C(=O)c3ccccc3C2=O)CC1	-23	83*	-11	0	-28	58*	91*
O=C(NCCc1ccccc1)[C@@H]1CC=C[C@@H]2CCN(Cc3ccccc3)C(=O)[C@@H]21	-14	79*	.	3	13	89*	7
COc1ccc(S(=O)(=O)N2CCCC(C(=O)NCC3CCCO3)C2)cc1C (configuration not stated)	-15	37	9	-1	-6	.	.
Cc1ccc(-n2c3nc(=O)[nH]c(=O)c-3cc3cc([N+](=O)[O-])ccc32)cc1	-12	84*	7	1	-6	56*	65*
CC(C)c1cc[n+](-c2nc([O-])sc2C=O)cc1	7	98*	0	2	0	43	64*
CC(NCc1ccc(S(N)(=O)=O)cc1)C(=O)Nc1cc([N+](=O)[O-])ccc1Cl (configuration not stated)	-1	58	0	7	-3	.	.
NC(=O)c1ccc(N=C2C(=O)Nc3ccc([N+](=O)[O-])cc32)cc1	-12	84*	8	13*	-8	64*	72*
CC1CCN(CCOc2ccccc2-c2ccccc2)CC1	-14	-3	21	-12	-27	.	.
Cc1ccc(C(=O)Nn2cnnc2)cc1S(=O)(=O)N1CCOCC1	-2	86*	-6	-5	-5	13	-7
COc1ccc(C(=O)C[n+]2ccc(-c3nnc4n3CCC4)cc2)cc1	-4	85*	-12	-2	-8	64*	50*
Cc1ccc2cc3cc(C(=O)NCCCN4CCCCCC4)oc3nc2c1	-27	82*	-4	-4	-24	42	36*
CSc1cccc(NC(=O)/C=C/c2cccc(Cl)c2)c1	-11	78*	-1	-7	-1	71*	15
OCc1cn(-c2ccccc2)nc1-c1cc2ccccc2o1	0	81*	-2	1	-13	35	12
CCOC(=O)C(=O)N=Nc1c(O)[nH]c2ccccc12	2	91*	-3	-11	-1	46	53*
CCCNc1ncc2c(=O)[nH][nH]c(=O)c2n1	.	.	.	-5	.	.	.
O=C(NC1CCCCC1)C(c1ccccc1F)n1c(=O)c(-c2cc3ccccc3[nH]2)nc2ccccc21 (configuration not stated)	.	.	.	-2	.	.	.
CCOc1ccc(CC(=O)Nc2sc(Cc3ccccc3)cc2C(N)=O)cc1OCC	-17	79*	-10	-5	14	88*	2
C[C@H](O)[C@@H]1CN2CCc3ccc(-c4ccc5c(c4)OCO5)cc3[C@@H]2C[C@@H]1N(C)Cc1cc(Cl)cc(Cl)c1	.	.	.	-7	.	.	.
COc1ccc(CC(=O)N2CCN(C(=O)Cc3ccc(OC)cc3)CC2)cc1	-18	14	-19	-3	-32	.	.
COC(=O)Cn1cnc2c(oc3ccccc32)c1=O	-4	8	9	.	0	.	.
CCN1C(=O)[C@@H]2[C@@H](c3ccc(-c4ccc(F)cc4)c(OC)c3)N3CCCC[C@@]3(C(=O)OC)[C@@H]2C1=O	-41	82*	.	-5	-6	42	-3
O=C(Nc1cccc(/C=C/c2ccccn2)c1)c1cc(Cl)ccn1	-9	80*	-8	-10	-13	85*	12
CCCCOC(=O)NS(=O)(=O)c1sc(CC(C)C)cc1-c1ccc(Cn2c(CC)nc3c(C)cc(C)nc32)cc1	-13	8	.	.	-30	.	.
SMILES	CHO parental Ca	OX1R antag-1	GPR7 antagonist	GalR3 antagonist	OX1R antag-2	OX1R HTRF confirm	CHO-K1 HTRF cnt
CC(C)Cn1c(N)c(C(=O)COC(=O)c2ccc([N+](=O)[O-])o2)c(=O)n(C)c1=O	-11	81*	-1	-5	-18	30	24*
COC(=O)Cc1nnn2c1[C@H](C)[C@H](c1ccccc1Br)OC[C@@H]2c1ccccc1	.	.	.	-6	.	.	.
CCC(=O)Nc1ccccc1Nc1cc(C#N)c(C#N)cc1[N+](=O)[O-]	-20	+	.	-2	-17	59*	72*
O=C(CN1C(=O)c2cccc3cccc(c23)C1=O)N1CCOCC1	-8	104*	-5	-3	-17	47	87*
Nc1ccc(C(=O)O)c(O)c1	2	20	-4	-1	3	.	.
CC(=O)c1cccc(NC(=O)CCS(=O)(=O)c2cccc3nsnc23)c1	-25	89*	5	-4	-30	33	25*
O=C(COc1ccc2ccccc2c1Br)Nc1cccnc1	-14	1	20	-6	-6	.	.
CCCCN(C(=O)c1ccc(-c2ccc([N+](=O)[O-])cc2)o1)c1c(N)n(CCCC)c(=O)[nH]c1=O	2	46	.	-3	-10	.	.
O=C(N/N=C/c1cc(Cl)c(O)c(Cl)c1)c1cc2c(ccc3ccccc32)o1	14	92*	-22	-3	9	54	14
CC(=O)c1nnn(-c2ccc([N+](=O)[O-])cc2)c1C	-4	123*	-16	-4	-11	42	59*
O=C(Nc1ccc(N2CCOCC2)cc1N1CCOCC1)c1ccccc1	-21	8	.	-6	-6	.	.
COCCN(C(=O)CSc1nc2ccc(C)cc2[nH]1)c1c(N)n(Cc2ccccc2)c(=O)[nH]c1=O	-17	22	-7	-2	12	.	.
O=C(NNC(=O)c1ccc([N+](=O)[O-])o1)c1ccccc1	-7	136*	4	2	-5	59*	64*
O=C(CSCCN1C(=O)c2ccccc2C1=O)Nc1ccc2ccccc2c1	-22	81*	3	-8	-3	51	-2
O=S(=O)(Nc1nc2ccccc2nc1NCc1ccco1)c1ccc(F)cc1	-12	171*	-13	-6	-27	18	3
CCCCCCCCN1C(=O)[C@@H](CC(=O)N2CCC(c3ccccc3)CC2)C[C@@]2(C(=O)OC)C1=C[C@H](C(C)(C)C)O[C@@H]2C	.	.	.	0	.	.	.
CCCCn1c(=N)n(CC(O)COc2ccccc2)c2ccccc21 (configuration not stated)	-29	15	10	-4	-27	.	.
O=C(CCS(=O)(=O)c1cccc2nsnc12)NCc1ccccc1	-17	120*	-15	-2	-26	40	39*
Oc1ccc2ccccc2c1N=Nc1ccccn1	12	86*	-8	-4	29	47	29*
CCc1c(C)nc2ncnn2c1Nc1ccc(C)cc1	-8	16	-9	-3	-17	.	.
CC(c1ccccc1)n1ccnc1CO (configuration not stated)	.	.	.	-2	.	.	.
CC(=O)N(Cc1ccco1)C1(C(=O)NC2CCCCC2)CCCCC1	-9	15	16	-7	-20	.	.
O=C(Nc1cccnc1)c1cnc2ccccc2n1	-1	109*	-12	0	-7	43	45*
